Drawing on ChEMBL document CHEMBL4007396, “New diphenylmethane derivatives as peroxisome proliferator-activated receptor alpha/gamma dual agonists endowed with anti-proliferative effects and mitochondrial activity” (Eur J Med Chem, 2017), this text covers Activity, Kd and EC50 for two molecules.

The source made the active and inactive calls. No cut-off for these calls is given here.

In data set [1] the target is T1, Peroxisome proliferator-activated receptor gamma (Homo sapiens) (UniProt P37231).
T1 sequence (whole entry): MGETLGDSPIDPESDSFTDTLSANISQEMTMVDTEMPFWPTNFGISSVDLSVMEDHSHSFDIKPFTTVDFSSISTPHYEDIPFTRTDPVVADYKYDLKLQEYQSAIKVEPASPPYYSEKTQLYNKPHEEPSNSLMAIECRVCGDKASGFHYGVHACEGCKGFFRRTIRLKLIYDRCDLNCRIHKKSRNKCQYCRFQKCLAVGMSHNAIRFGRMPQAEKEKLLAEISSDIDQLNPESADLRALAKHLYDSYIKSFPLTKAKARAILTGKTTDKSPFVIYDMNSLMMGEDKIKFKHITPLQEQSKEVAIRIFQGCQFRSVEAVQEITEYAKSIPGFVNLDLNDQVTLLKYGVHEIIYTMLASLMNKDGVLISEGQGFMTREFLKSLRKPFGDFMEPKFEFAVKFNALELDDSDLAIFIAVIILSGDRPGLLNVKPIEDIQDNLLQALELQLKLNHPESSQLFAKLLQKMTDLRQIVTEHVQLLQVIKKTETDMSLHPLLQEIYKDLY
Nature of the data set: Agonist activity at PPARgamma in human HT-29 cells harboring APC mutant assessed as inhibition of Wnt/beta-catenin signaling pathway by measuring decrease in c-Myc level at 10 uM treated for 24 hrs by Western blot method. The class given is cell-based. In short, it runs like this:
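RIPA lysates, 80 μg protein immunoblotted for c-Myc with β-actin loading control; c-Myc/β-actin densitometry, mean ± SD of at least three independent experiments.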
(In general: A western blot detects proteins with antibodies after separation by electrophoresis.)

The test system of another data set is HEK-293T. In words: Effect on p21waf1/cip1 protein expression in HEK293T cells at 10 uM after 48 hrs by Western blot method. The class given is cell-based. To be noted: human. In short, it runs like this: (§1)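 HT-29 or HEK293T cells in DMEM/10% FBS treated 48 h with 10 μM compound (DMSO vehicle, final below 0.1%). RIPA lysates (with protease inhibitors), 80 μg protein per lane immunoblotted for p21waf1/cip1 with β-actin loading control; densitometric p21/β-actin ratio, mean ± SD of at least three independent experiments.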

The target of data set [2] is T2, Peroxisome proliferator-activated receptor alpha (Homo sapiens) (UniProt Q07869).
T2 sequence (whole entry): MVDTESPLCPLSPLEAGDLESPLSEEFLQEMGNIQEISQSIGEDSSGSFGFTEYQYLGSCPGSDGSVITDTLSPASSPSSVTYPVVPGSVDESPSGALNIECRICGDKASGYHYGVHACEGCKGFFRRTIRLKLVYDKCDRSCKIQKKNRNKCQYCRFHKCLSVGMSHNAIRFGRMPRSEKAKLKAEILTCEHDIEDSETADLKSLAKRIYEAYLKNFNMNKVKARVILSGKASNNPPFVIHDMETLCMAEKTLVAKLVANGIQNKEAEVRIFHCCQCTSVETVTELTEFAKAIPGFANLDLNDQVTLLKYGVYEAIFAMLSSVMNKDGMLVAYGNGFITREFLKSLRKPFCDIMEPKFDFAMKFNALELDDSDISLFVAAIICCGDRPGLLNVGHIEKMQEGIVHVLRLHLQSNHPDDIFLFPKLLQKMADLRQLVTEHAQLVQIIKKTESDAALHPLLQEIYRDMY
In words: Agonist activity at PPARalpha in human HepG2 cells assessed as increase in mitochondrial mass at 1 uM by CellLight Mitochondria-GFP staining based fluorescent microscopic method relative to control. The class given is cell-based. In outline: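 Serum-free HepG2 at 60% confluence transduced with Mitochondria-GFP BacMam 2.0 (50 particles/cell) and given 1 μM compound or 50 μM Wy-14,643 for 24 h. Imaged at 20x with GFP filters (ex 485/em 535 nm); separately, SDS/Tris pH 7.5 lysates read at ex 475, em 500-550 nm. Mean ± SD of three experiments, ANOVA/Bonferroni.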

Data set [3] has as its target T3, Peroxisome proliferator-activated receptor delta (Homo sapiens, UniProt Q03181).
T3 sequence (Q03181 whole entry): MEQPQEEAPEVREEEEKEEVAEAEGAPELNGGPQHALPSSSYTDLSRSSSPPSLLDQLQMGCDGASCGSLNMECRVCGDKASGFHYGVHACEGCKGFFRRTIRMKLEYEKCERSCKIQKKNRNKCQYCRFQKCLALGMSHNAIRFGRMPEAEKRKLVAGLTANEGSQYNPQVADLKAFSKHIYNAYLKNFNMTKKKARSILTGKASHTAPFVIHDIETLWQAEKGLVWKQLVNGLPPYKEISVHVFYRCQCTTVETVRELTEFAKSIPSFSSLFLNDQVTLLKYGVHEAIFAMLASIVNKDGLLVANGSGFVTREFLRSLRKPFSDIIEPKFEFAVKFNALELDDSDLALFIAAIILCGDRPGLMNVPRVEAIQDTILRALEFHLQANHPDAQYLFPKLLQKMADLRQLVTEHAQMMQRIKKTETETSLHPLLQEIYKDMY
Nature of the data set: Binding affinity to PPARdelta (unknown origin) assessed as thermodynamic dissociation constant by SPR assay. On the technique in general: SPR reads the build-up and loss of mass on a sensor chip optically.

Data set [4] has as its target T2, Peroxisome proliferator-activated receptor alpha (Homo sapiens). In words: Agonist activity at PPARalpha assessed as induction of positive regulatory loop based receptor transcriptional activation by measuring upregulation of PPARalpha protein expression level in human HepG2 cells at 1 uM after 48 hrs by Western blot method. The class given is cell-based. In short, it runs like this:
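HepG2 serum-depleted 24 h, then treated 48 h with 1 μM compound (Wy-14,643 at 50 μM as reference). Nitrocellulose immunoblots probed for CAC, CPT1 or PPARα with β-actin loading control, chemiluminescent detection; band densitometry expressed as fold change versus untreated cells; three independent experiments.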

Data set [5] has as its target T1, Peroxisome proliferator-activated receptor gamma (Homo sapiens). In words: Agonist activity at PPARgamma in human HT-29 cells assessed as upregulation of p21waf1/cip1 protein expression at 10 uM after 48 hrs by Western blot method. The class given is cell-based. In outline:
as §1

Data set [6] has as its target T4, Peroxisome proliferator-activated receptor gamma (Homo sapiens, UniProt P37231).
T4 sequence (P37231 whole entry): T1 sequence (whole entry)
In words: Binding affinity to PPARgamma (unknown origin) assessed as kinetic dissociation constant by SPR assay.

The target in data set [7] is T2, Peroxisome proliferator-activated receptor alpha (Homo sapiens). Nature of the data set: Agonist activity at PPARalpha assessed as induction of positive regulatory loop based receptor transcriptional activation by measuring upregulation of PPARalpha mRNA level in human HepG2 cells at 1 uM after 24 hrs by RT-PCR method. The class given is cell-based. In short, it runs like this:
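Serum-free HepG2 exposed 24 h to 1 μM test agent (Wy-14,643 reference at 50 μM). RNA extracted from 1x10⁶ cells; TaqMan real-time RT-PCR for CAC, CPT1 or PPARα, normalized to β-actin. Mean ± SD of three independent duplicate experiments; one-way ANOVA with Bonferroni test.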

Data set [8] deals with T5, Peroxisome proliferator-activated receptor alpha (Homo sapiens, UniProt Q07869).
T5 sequence (Q07869 whole entry): T2 sequence (whole entry)
Nature of the data set: Transactivation of GAL4-fused human PPARalpa LBD expressed in human HepG2 cells after 20 hrs by luciferase reporter gene assay. The class given is cell-based.

For data set [9], the target named is T4, Peroxisome proliferator-activated receptor gamma. In words: Binding affinity to PPARgamma (unknown origin) assessed as thermodynamic dissociation constant by SPR assay. As to conditions: read-out: Kd.

For the molecule `C[C@@H](Oc1ccc(Cc2ccc(OCc3coc(-c4ccccc4)n3)cc2)cc1)C(=O)O`, the outcome in data set [1], in data set [4], in [5] and in data set [7] was Active. In addition, the Activity entry in the data set with HEK-293T is “Non-Toxic”; in data set [2], 30%. Moreover, the Kd result was “Not Active” in data set [3], 0.095 s⁻¹ in [6] and 3.7 nM in data set [9]. For the same molecule, the EC50 (usually the concentration giving half of the maximal effect) in data set [8] worked out at 42 nM.

With `C[C@H](Oc1ccc(Cc2ccc(OCc3coc(-c4ccccc4)n3)cc2)cc1)C(=O)O`, the outcome in data set [1], in data set [4], in data set [5] and in [7] was Active. The Activity result is “Non-Toxic” with HEK-293T and 30% in data set [2]. Also, the Kd result in data set [3] was “Not Active”; in [6], 0.099 s⁻¹; in data set [9] it was 4.9 nM. For the same molecule, the EC50 in [8] amounted to 46 nM.
